Measured values reported in paper PMC10870114 (Clinical Cancer Research, 2023).

Legend:
[1] = tested on: locally advanced rectal cancer; assay: Neoadjuvant rectal; format: in vivo, human; conditions: for NAR score, median: patients who underwent surgery
Outline: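 Patients without clinical complete response were to have surgery 9.5±2 weeks after CRT completion. On the resected tissue, tumour regression was graded by the modified Ryan scheme, from 0 (complete response) to 3 (poor or no response). The NAR score was calculated only for operated patients, with lower scores denoting better prognosis.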

[2] = tested on: patients with locally advanced rectal cancer; assay: Late toxicities and deaths after the on-treatment period; format: in vivo, human
[3] = tested on: patients with advanced solid tumors; conditions: cited from earlier work
[4] = tested on: locally advanced rectal cancer; assay: Disease-free survival, recurrence and progression events; format: in vivo, human
Outline: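 They also received capecitabine 825 mg/m2 twice daily and RT 50–50.4 Gy in 25 or 28 fractions, 5 days/week, for 5–5.5 weeks. DFS was estimated by Kaplan–Meier with two-sided 95% CI.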

[5] = Overall, peposertib 50-250 mg + RT + capecitabine, n = 19

COc1ccc([C@@H](O)c2cc(-c3ncnc4cc(N5CCOCC5)ccc34)c(F)cc2Cl)nn1 [Peposertib]
NAR score, median ([1]; 100-mg dose cohort): 9.4 | NAR score, median ([1]; 150-mg dose cohort): 13.8 | NAR score, median ([1]; 250-mg dose cohort): 15.0 | Patients with a Ryan score of 1 ([1]; one each in the 100-mg and 150-mg cohorts): two patients | Dose dependence of late toxicities ([2]; across the peposertib dose range): no discernible indication of a dose-dependent effect | Late toxicities: anemia ([2]; all cohorts): 3 n | Patients with late toxicities ([2]; all cohorts, 18 patients, data cutoff March 22, 2022): 94.7% | Grade ≥3 late toxicities ([2]; all cohorts, at data cutoff): 11 patients | Late toxicities: proctitis ([2]; all cohorts, n = 3): 15.8% | Late toxicities: gastrointestinal disorders ([2]; all cohorts, n = 12): 63.2% | Patients who died during the study ([2]; all considered unrelated to study treatment, not treatment-emergent): Three | Toxicity of peposertib monotherapy [3]: no significant toxicity | Dose recommended for further evaluation ([3]; monotherapy): 400 mg twice daily | Disease-free survival time: Median [4, 5]: 21.2 mo | Disease-free survival time: Minimum [4, 5]: 0 mo | Disease-free survival time: Number of events (PD, deaths) [4, 5]: 5 (26.3) n (%) | Disease-free survival time: maximum [4, 5]: 23.5 mo | Disease-free survival rate at 18 months ([4]; all cohorts, Kaplan-Meier estimate, 95% CI, 25.9–87.9): 65.9% | Median DFS ([4]; all cohorts, 95% CI, 18.0–not done): 21.2 months | Locoregional recurrence within the study period ([4]; nine patients who underwent surgery, follow-up of up to 2 years): none | Progression events at data cutoff ([4]; three deaths, two progressive disease events): five
